Measured values from different studies.
Cell line: MCF7
Observed: cell growth or viability

COc1cc(C(CC(N)=O)NCCc2ccc(O)c(O)c2)ccc1O (stereo not drawn)  GI50 (MTT): 26200 nM
COc1ccc(C(=O)/C=C/c2cccc3ccccc23)cc1S(N)(=O)=O  GI50 (SRB; 48 h): 2100 nM
COc1cc(C(CC(=O)c2ccc(Cl)cc2)NCCc2ccc(O)c(O)c2)ccc1O (stereo not drawn)  GI50 (MTT): 1090 nM
COc1ccc(C(=O)/C=C/c2c(F)cccc2Cl)cc1S(N)(=O)=O  GI50 (SRB; 48 h): 2200 nM
COc1cc(C(CC(=O)c2ccc([N+](=O)[O-])cc2)NCCc2ccc(O)c(O)c2)ccc1O (stereo not drawn)  GI50 (MTT): 160 nM
CC(=O)c1c(C)c2cnc(Nc3ccc(N4CCNCC4)cn3)nc2n(C2CCCC2)c1=O  GI50 (resazurin): 150 nM
COc1cc2c(OC)nc3c4cc5c(cc4cc(OCCCN4CCCC4)c3c2cc1OC)OCO5  GI50 (MTT; 72 h): 8600 nM
COc1cccc(Oc2ccccc2NC(=O)CNC(=O)c2cccc3ccccc23)c1  GI50 (SRB; 48 h): 100 nM
COc1cc2c(OC)nc3c4cc5c(cc4cc(OCCN4CCCC4)c3c2cc1OC)OCO5  GI50 (MTT; 72 h): ≥ 100000 nM
COc1ccc(C(=O)/C=C/c2cc3c(cc2Br)OCO3)cc1S(N)(=O)=O  GI50 (SRB; 48 h): 3800 nM
COc1cc(C(CC(=O)c2ccc(C(C)(C)C)cc2)NCCc2ccc(O)c(O)c2)ccc1O (stereo not drawn)  GI50 (MTT): 2600 nM
COc1cc2c(cc1O)CC[C@@H]1[C@@H]2CC[C@]2(C)[C@@H](O)CC[C@@H]12  GI50 (SRB; 96 h): 600 nM
COc1ccc(C(=O)/C=C/c2cccc(Br)c2)cc1S(N)(=O)=O  GI50 (SRB; 48 h): 1600 nM
COc1ccc(-c2ccc(-c3ccc(C(=N)N)nc3)s2)cc1Cl  GI50 (SRB): 1750 nM
COc1cc2c(OC)nc3c4cc5c(cc4cc(O)c3c2cc1OC)OCO5  GI50 (MTT; 72 h): 13000 nM
COc1ccc(C(=O)/C=C/c2cccc(Cl)c2)cc1S(N)(=O)=O  GI50 (SRB; 48 h): 2000 nM
CCN(CC)CCOc1cc2cc3c(cc2c2nc(OC)c4cc(OC)c(OC)cc4c12)OCO3  GI50 (MTT; 72 h): ≥ 100000 nM
COc1cc(-c2ccc(-c3ccc(C(=N)N)nc3)s2)cc(OC)c1OC  GI50 (SRB): 1300 nM
